Published values from different studies.
Compare with care: the assays were run in different laboratories.
Nuclear receptor subfamily 4 group A member 2: Nuclear receptor subfamily 4 group A member 2 (Homo sapiens, UniProt P43354)
P2RY14: P2Y purinoceptor 14 (P2RY14, Homo sapiens, UniProt Q15391)
IRAK4: Interleukin-1 receptor-associated kinase 4 (IRAK4, Homo sapiens, UniProt Q9NWZ3)
CDKL1: Cyclin-dependent kinase-like 1 (CDKL1, Homo sapiens, UniProt Q00532)

| SMILES | target | test | system | conditions | measurement | result |
| --- | --- | --- | --- | --- | --- | --- |
| COC(=O)c1cn(C)c2ccc(-c3cccnc3)cc12 | Nuclear receptor subfamily 4 group A member 2 | thermal stability, DSF | – | 100 µM | ΔTm | -0.46 °C |
| NC/C(=C\F)COc1cccc(Cn2c(=S)[nH]c(=O)c3[nH]cnc32)c1 | Eosinophil peroxidase (Homo sapiens, UniProt P11678) | enzyme activity, inhibitor | – | 5 µM | remaining activity | 149% |
| CC(C)n1c(/C=C/C(O)CC(O)CC(=O)O)c(-c2ccc(F)cc2)c2ccccc21 (stereo not shown) | Nuclear receptor subfamily 4 group A member 2 | thermal stability, DSF | – | 100 µM | ΔTm | -0.62 °C |
| CC(C)OC(=O)[C@H](Cc1c[nH]c2ccccc12)NC(=O)c1cccs1 | P2RY14 | cAMP, antagonist | HEK293 | 0.1 µM | inhibition | 70.3% |
| CC[C@H](C)C(=O)O[C@H]1C[C@H](O)C=C2C=C[C@H](C)[C@H](CC[C@@H](O)C[C@@H](O)CC(=O)O)[C@H]21 | Nuclear receptor subfamily 4 group A member 2 | thermal stability, DSF | – | 100 µM | ΔTm | -0.15 °C |
| CC(C)OC(=O)[C@H](Cc1c[nH]c2ccccc12)NC(=O)COc1ccc(Cl)cc1 | P2RY14 | cAMP, antagonist | HEK293 | 0.1 µM | inhibition | 39.6% |
| CCCCCCCC(=O)c1c(O)cc(O)cc1CC(=O)OCC | Nuclear receptor subfamily 4 group A member 2 | thermal stability, DSF | – | 100 µM | ΔTm | -3.11 °C |
| C#Cc1cc(-c2cc(Nc3nc(N[C@@H](C)c4ccc(F)cn4)ncc3Cl)n[nH]2)ccc1C=O | TRAF2 and NCK-interacting protein kinase (TNIK, Homo sapiens, UniProt Q9UKE5) | enzyme activity, inhibitor | – | 0.2 µM | inhibition | 56.6% |
| CC(C)OC(=O)[C@H](Cc1c[nH]c2ccccc12)NC(=O)c1ccc2nccnc2c1 | P2RY14 | cAMP, antagonist | HEK293 | 0.1 µM | inhibition | 89.6% |
| CCCCC(=O)Nc1ccc(-c2ccc3ncn(CCC)c(=O)c3c2)cn1 | Ribosomal protein S6 kinase alpha-4, N-terminal kinase domain (RPS6KA4, Homo sapiens, UniProt O75676) | binding, competition with immobilised ligand | – | 0.5 µM | remaining binding | 89% |
| O=C(O)C[C@H](O)C[C@H](O)/C=C/c1c(C2CC2)nc2ccccc2c1-c1ccc(F)cc1 | Nuclear receptor subfamily 4 group A member 2 | thermal stability, DSF | – | 100 µM | ΔTm | -0.36 °C |
| C#Cc1cnc(Nc2ccnc(CO)c2)nc1Nc1ccccc1S(C)(=O)=NC#N (stereo not shown) | IRAK4 | enzyme activity, inhibitor, radiometric | – | 1 µM | remaining activity | 1.36% |
| CCCCCCCCC(=O)c1cc(O)c(O)c(O)c1 | Nuclear receptor subfamily 4 group A member 2 | thermal stability, DSF | – | 100 µM | ΔTm | -2.52 °C |
| CC(C)OC(=O)[C@H](Cc1c[nH]c2ccccc12)NC(=O)COc1ccc(F)cc1 | P2RY14 | cAMP, antagonist | HEK293 | 0.1 µM | inhibition | 12.1% |
| N#Cc1ccc(NC(=O)Nc2ccccc2)cc1 | Tyrosine-protein kinase JAK3, JH1 (JAK3, Homo sapiens, UniProt P52333) | cell-free assay, competition with immobilised ligand | – | 25 µM | remaining binding | 96% |
| O=C(COc1ccc(Br)cc1)N[C@@H](Cc1c[nH]c2ccccc12)C(=O)O | P2RY14 | cAMP, antagonist | HEK293 | 0.1 µM | inhibition | 39% |
| CNC(=O)c1ccccc1Nc1nc(Nc2ccc(CO)cc2)ncc1Cl | IRAK4 | enzyme activity, inhibitor, radiometric | – | 1 µM | remaining activity | 1.39% |
| Cc1cc(O)c(-c2ccc([C@@H](C)CN(C)C)cc2)c2c1[nH]c(=O)c1sccc12 | Microtubule-associated serine/threonine-protein kinase 4 (MAST4, Homo sapiens, UniProt O15021) | enzyme activity, inhibitor | – | 0.1 µM | inhibition | 2% |
| Cc1ccc(OCC(=O)N[C@@H](Cc2c[nH]c3ccccc23)C(=O)OC(C)C)cc1 | P2RY14 | cAMP, antagonist | HEK293 | 0.1 µM | inhibition | 110% |
| CCN1/C(=C/C(C)=O)Sc2ccc(F)cc21 | Corticotropin-releasing factor receptor 1 (CRHR1, Homo sapiens, UniProt P34998) | ligand displacement, radioligand | – | 10 µM | inhibition | 0% |
| COc1cccc(-c2ccc(NC(=O)C3=C(C(=O)O)CCC3)c(F)c2)c1 | Nuclear receptor subfamily 4 group A member 2 | thermal stability, DSF | – | 100 µM | ΔTm | -1.52 °C |
| O=C(COc1ccc(Cl)cc1)N[C@@H](Cc1c[nH]c2ccccc12)C(=O)O | P2RY14 | cAMP, antagonist | HEK293 | 0.1 µM | inhibition | 47.6% |
| COc1ccc2oc(-c3ccc4nc(N)oc4c3)c/c(=N\c3ccccc3NC(=O)CCN)c2c1 | CDKL1 | binding | – | 1 µM | remaining binding | 94% |
| CNC(=O)c1ccccc1Nc1nc(Nc2ccc(CO)nc2)ncc1Cl | IRAK4 | enzyme activity, inhibitor, radiometric | – | 1 µM | remaining activity | 1.87% |
| CNS(=O)(=O)c1ccc(Nc2ncc(C(F)(F)F)c(N3CCC[C@](C)(O)C3)n2)c(C)c1 | Serine/threonine-protein kinase ULK1 (ULK1, Homo sapiens, UniProt O75385) | binding, competition with immobilised ligand | – | 1 µM | remaining binding | 11% |
| O=C(N[C@@H](Cc1c[nH]c2ccccc12)C(=O)O)c1c[nH]c2ccccc12 | P2RY14 | cAMP, antagonist | HEK293 | 0.1 µM | inhibition | 36.7% |
| CCCCCCCC(=O)c1cc(OC)c(OC)c(OC)c1CC(=O)OCC | Nuclear receptor subfamily 4 group A member 2 | thermal stability, DSF | – | 100 µM | ΔTm | -1.02 °C |
| C1=C/COCc2cc(ccc2OCCN2CCCC2)Nc2nccc(n2)-c2cccc(c2)COC/1 | CDKL1 | binding | – | 0.1 µM | remaining binding | 89% |
